Entries after “also recorded” stand apart in the source; their conditions may differ. *1 amine or outer side, *2 acyl side, *3 side chain or, on linkers, in order; H or OH if unused. Where a SMILES comes first, the peptide text is derived from it. Side-chain parts run from the residue outwards. [ ]: non-standard residue; d: D form. The star is where a group is joined. Ethylenediamine = C(CN[*:2])N[*:1]; Hyp = O=C(O)[C@@H]1C[C@@H](O)CN1; Phg = N[C@H](C(=O)O)c1ccccc1; CO = O=C([*:1])[*:2]; Bn = c1ccc(C*)cc1
Experiments:
[1] = test system: patients with advanced NETs; assay: MTD/dose-limiting toxicity; assay type: in vivo, human; settings: 80 and 120 mg; first two treatment cycles
Procedure, shortened: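 Dose escalation in cohorts of 3–6 patients, starting at 80 mg IM every 28 days. Later doses were chosen in 20 mg multiples by a two-parameter Bayesian logistic regression model with overdose control. Intra-patient escalation was not allowed; de-escalation was permitted. DLT window was the first two 28-day cycles. Evaluable patients had two injections with sufficient safety evaluation, or a DLT. MTD was defined as the highest dose with expected DLT in ≤33%.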

[2] = test system: patients with advanced NETs; assay: AEs regardless of study drug relationship; assay type: in vivo, human
Procedure, shortened: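 Open-label, multicentre phase I in adults with advanced, well- or moderately differentiated NETs progressing within the prior 12 months; HbA1c >7.0% excluded. Test compound given as long-acting IM injection every 28 days. Safety set was everyone receiving at least one dose, grouped by first dose received. AEs coded by MedDRA 18.0; laboratory abnormalities graded by CTCAE 3.0.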

[3] = test system: patients with advanced NETs; assay: Bradycardia; assay type: in vivo, human; settings: for Odds ratio [95% CI] of bradycardia (HR <40 bpm) for a 1.5-fold increase in pasireotide concentration: logistic regression, not statistically significant
Procedure, shortened: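 HR recorded by 24-hour Holter on Cycle 1 Day 1 and Cycle 2 Day 1 in all patients. Bradycardia, defined as minimum HR <40 bpm, was analysed by pooling vital signs, 12-lead ECG and Holter data. Post hoc review covered dose-escalation cohorts plus the 120 mg expansion cohort. Dosing was IM every 28 days.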

[4] = Pasireotide plasma concentrations; assay type: in vivo; settings: human, im
[5] = test system: patients with advanced carcinoid syndrome refractory to octreotide LAR; settings: pasireotide LAR 60 mg vs octreotide LAR 30 mg; cited from earlier work

NCCCC[C@@H]1NC(=O)[C@@H](Cc2c[nH]c3ccccc23)NC(=O)[C@H](c2ccccc2)NC(=O)[C@@H]2C[C@@H](OC(=O)NCCN)CN2C(=O)[C@H](Cc2ccccc2)NC(=O)[C@H](Cc2ccc(OCc3ccccc3)cc2)NC1=O [Pasireotide LAR, pasireotide] (cyclo([Hyp]([CO-Ethylenediamine])[Phg][dW]KY(Bn)F))
Protocol-defined dose-limiting toxicities (DLTs) [1]: No protocol-defined dose-limiting toxicities; also recorded: no protocol-defined DLTs | AEs of any grade, patients ([2]; 80 mg): 92% | AEs, Total ([2]; 80 mg i.m./28 days (n=13), Grade 3/4): 9 (69.2) n (%) | AEs, Total ([2]; 80 mg i.m./28 days (n=13), all grade): 12 (92.3) n (%) | AEs of any grade, patients ([2]; 120 mg): 100% | AEs, Total ([2]; 120 mg i.m./28 days (n=16), Grade 3/4): 11 (68.8) n (%) | AEs, Total ([2]; 120 mg i.m./28 days (n=16), all grade): 16 (100) n (%) | AEs, Total ([2]; all patients, 80 or 120 mg (N=29), Grade 3/4): 20 (69.0) n (%) | AEs, Total ([2]; all patients, 80 or 120 mg (N=29), all grade): 28 (96.6) n (%) | Incidence of bradycardia (HR <40 bpm) ([3]; 120 mg (5/16), Holter assessment, post hoc): 31% | Odds ratio [95% CI] of bradycardia (HR <40 bpm) for a 1.5-fold increase in pasireotide concentration ([3]; day time (6 am through 10 pm)): 1.67 [0.38–7.34] | Odds ratio [95% CI] of bradycardia (HR <40 bpm) for a 1.5-fold increase in pasireotide concentration ([3]; night time (10 pm through 6 am)): 2.02 [0.49–8.29] | Cmax ([4]; 80 mg): 13.7 ± 11.5 ng/mL | Cmax ([4]; 120 mg): 23.2 ± 31.4 ng/mL

octreotide [octreotide LAR]
Tumor control rate at month 6 [5]: 46.2%

From paper PMC5499931 (OncoTargets and therapy, 2017)
